The source made the active and inactive calls. No cut-off for these calls is given here. Square brackets hold non-standard residues; d marks the D form. Peptide text beside a SMILES is read from it. Hyp = O=C(O)[C@@H]1C[C@@H](O)CN1; Ahx = NCCCCCC(=O)O
What was measured:
MCF7 [1] = test: Antiproliferative activity against human MCF7 cells at 10 uM incubated for 1 week in presence of tamoxifen by CellTiter 96 Aqueous One Solution based assay; assay type: functional, cell-based; conditions: time 1.0 weeks
How it was run: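 Tamoxifen-resistant MCF7 or T47D cells treated with peptide (10 μM) or tamoxifen (3 μM), alone or combined. Viability read by MTS reagent, 1 h at 37 °C, A490.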

T47D [2] = test: Antiproliferative activity against human T47D cells at 10 uM incubated for 1 week in presence of fulvestrant by CellTiter 96 Aqueous One Solution based assay; assay type: functional, cell-based; conditions: time 1.0 weeks
T47D [3] = test: Inhibition of cell migration in human T47D cells at 10 uM incubated for 24 hrs in presence of fulvestrant by inverted microscopic analysis; assay type: functional, cell-based
How it was run: (§1)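 Cells are seeded at 5 × 10^5/well and scratched at 80–90% confluence. They are kept in serum-free medium with peptide (10 μM); partner agents are JQ1 5 μM, iJMJD6 10 μM, or ICI 2.5 μM. Wound area is imaged by inverted microscope at 0 and 12 or 24 h. Wound closure % = (A0−A1)/A0 × 100. Three biological repeats.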

MDA-MB-231 [4] = test: Antitumor activity against human MDA-MB-231 cells xenografted in BALB/c nude mouse assessed as reduction in tumor weight at 12.5 mg/kg, ip administered every 2 days in presence of 50 mg/kg JQ1; assay type: functional, organism-based
How it was run: (§2)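 Female BALB/c nude mice given 5 × 10^6 cells sc (MCF7 mice with E2 10^-2 M every 2 days), randomised at ~50 mm3. Peptide 12.5 mg/kg ip (saline) every 2 days, plus JQ1 50 mg/kg ip (DMSO/10% HPBCD 1:10) every 2 days or iJMJD6 12.5 mg/kg ip (DMSO/PBS 1:20). Caliper volume every 2 days; tumours weighed at the end.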

MDA-MB-231 [5] = test: Inhibition of cell migration in human MDA-MB-231 cells at 10 uM incubated for 12 hrs in presence of 5 uM JQ1 by inverted microscopic assay; assay type: functional, cell-based; how it was run: as §1
[6] = Downregulation of JMJD6 protein expression in BALB/c mouse tumor xenografted with human MCF7 cells assessed as fold change in remaining JMJD6 level at 25 mg/kg, ip administered every 2 days by immunoblotting analysis; assay type: functional
How it was run: (§3)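 Tumours taken from xenograft mice dosed with peptide at 25 mg/kg ip every 2 days. […] Three repeats.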

[7] = Toxicity in BALB/c mouse xenografted with human MCF7 cells assessed as change in kidney morphology at 12.5 mg/kg, ip administered every 2 days in presence of 50 mg/kg JQ1; assay type: organism-based; conditions: in vivo, 48 h
[8] = Downregulation of CCND1 protein expression in human MCF7 cells assessed as fold change in remaining CCND1 level at 10 uM incubated for 24 hrs by immunoblotting analysis (reference value: 1); assay type: functional
How it was run: (§4)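 Cells treated with peptide (10 μM) for 24 h. Lysates in Tris/NaCl/EDTA/1% Triton X-100, run on 10% SDS-PAGE and immunoblotted with ECL detection. β-actin as loading control. Three repeats, quantified against untreated cells.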

MCF7 [9] = test: Inhibition of colony formation in human MCF7 cells at 10 uM incubated for 2 weeks in presence of tamoxifen by crystal violet staining based assay; assay type: functional, cell-based
How it was run: (§5)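 Cells are seeded at 1 × 10^3/well and treated with peptide (10 μM) for 2 weeks, alone or with JQ1 5 μM, iJMJD6 10 μM, ICI 2.5 μM, or tamoxifen 3 μM (tamoxifen-resistant lines). Colonies are stained with crystal violet, dissolved in 10% acetic acid, and read at 590 nm. Three biological repeats.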

MCF7 [10] = test: Inhibition of colony formation in human MCF7 cells at 10 uM incubated for 2 weeks in presence of JMJD6 inhibitor by crystal violet staining based assay; assay type: functional, cell-based; how it was run: as §5
Mus musculus = test: Downregulation of BRD4 mRNA expression in BALB/c mouse tumor xenografted with human MCF7 cells at 25 mg/kg, ip administered every 2 days by RT-qPCR analysis; assay type: functional, organism-based
[11] = Toxicity in BALB/c mouse xenografted with human MCF7 cells assessed as change in kidney weight at 12.5 mg/kg, ip administered every 2 days in presence of 50 mg/kg JQ1; assay type: organism-based; conditions: in vivo, 48 h
MCF7 [12] = test: Inhibition of cell migration in human MCF7 cells at 10 uM incubated for 24 hrs in presence of JMJD6 inhibitor by inverted microscopic analysis; assay type: functional, cell-based; how it was run: as §1
T47D [13] = test: Inhibition of colony formation in human T47D cells at 10 uM incubated for 2 weeks in presence of JMJD6 inhibitor by crystal violet staining based assay; assay type: functional, cell-based; how it was run: as §5
[14] = Downregulation of CCND1 protein expression in BALB/c mouse tumor xenografted with human MDA-MB-231 cells assessed as fold change in remaining CCND1 level at 25 mg/kg, ip administered every 2 days by immunoblotting analysis; assay type: functional; how it was run: as §3
[15] = Toxicity in BALB/c mouse xenografted with human MCF7 cells assessed as change in organ weight at 2.5 mg/kg, ip administered every 2 days in presence of 12.5 mg/kg fulvestrant; assay type: organism-based; conditions: in vivo, 48 h
MCF7 [16] = test: Antitumor activity against human MCF7 cells xenografted in BALB/c nude mouse assessed as reduction in tumor volume at 12.5 mg/kg, ip administered every 2 days in presence of 50 mg/kg JQ1; assay type: functional, organism-based; how it was run: as §2
[17] = Downregulation of JMJD6 protein expression in BALB/c mouse tumor xenografted with human MDA-MB-231 cells assessed as fold change in remaining JMJD6 level at 25 mg/kg, ip administered every 2 days by immunoblotting analysis; assay type: functional; how it was run: as §3
[18] = Downregulation of JMJD6 protein expression in human MDA-MB-231 cells assessed as fold change in remaining JMJD6 level at 10 uM incubated for 24 hrs by immunoblotting analysis (reference value: 1); assay type: functional; how it was run: as §4
MCF7 [19] = test: Inhibition of cell migration in human MCF7 cells at 10 uM incubated for 24 hrs by inverted microscopic assay; assay type: functional, cell-based; how it was run: as §1
MDA-MB-231 [20] = test: Inhibition of colony formation in human MDA-MB-231 cells at 10 uM incubated for 2 weeks in presence of 5 uM JQ1 by crystal violet staining based assay; assay type: functional, cell-based; how it was run: as §5
MCF7 [21] = test: Inhibition of colony formation in human MCF7 cells at 10 uM incubated for 2 weeks in presence of fulvestrant by crystal violet staining based assay; assay type: functional, cell-based; how it was run: as §5
[22] = Toxicity in BALB/c mouse xenografted with human […] cells assessed as change body weight at 12.5 mg/kg, ip administered every 2 days in presence of 50 mg/kg JQ1; assay type: organism-based; conditions: in vivo, 48 h
How it was run: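 Female BALB/c nude mice (4–6 weeks) carried sc MDA-MB-231 xenografts (5 × 10^6 cells) and were randomized at about 50 mm3. Peptide (12.5 mg/kg ip in saline) and JQ1 (50 mg/kg ip, DMSO/10% HPBCD 1:10) were given every 2 days, alone or combined. Body weight was recorded, and heart, liver, spleen, lung and kidney morphology and weight were assessed.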

## CC[C@H](C)[C@H](NC(=O)[C@H](Cc1ccc(O)cc1)NC(=O)[C@@H]1C[C@@H](O)CN1C(=O)[C@H](C)NC(=O)[C@@H](NC(=O)CCCCCNC(=O)[C@H](CCC(=O)O)NC(=O)CNC(=O)[C@H](CS)NC(=O)[C@H](CCCCN)NC(=O)[C@H](Cc1ccccc1)NC(=O)[C@H](CCCCN)NC(=O)[C@H](CCC(N)=O)NC(=O)[C@H](CC(N)=O)NC(=O)[C@H](CCCNC(=N)N)NC(=O)[C@H](CCCNC(=N)N)NC(=O)[C@H](CCCNC(=N)N)NC(=O)[C@H](CCCNC(=N)N)NC(=O)[C@H](CCC(N)=O)NC(=O)[C@H](CCCNC(=N)N)NC(=O)[C@H](CCCNC(=N)N)NC(=O)[C@H](CCCCN)NC(=O)[C@H](CCCCN)NC(=O)[C@H](CCCNC(=N)N)NC(=O)CNC(=O)[C@@H](N)Cc1ccc(O)cc1)[C@@H](C)CC)C(=O)O (H-YGRKKRRQRRRRNQKFKCGE[Ahx]IA[Hyp]YI-OH)
MCF7 [1]
  Activity: Active
T47D [2]
  Activity: Active
T47D [3]
  inhibition: Active
MDA-MB-231 [4]
  Activity: Active
MDA-MB-231 [5]
  inhibition: Active
[6]
  fold change (FC): 0.4
[7]
  Activity: Non-Toxic
[8]
  fold change (FC): 0.58
MCF7 [9]
  inhibition: Active
MCF7 [10]
  inhibition: Active
Mus musculus
  Activity: inactive
[11]
  Activity: Non-Toxic
MCF7 [12]
  inhibition: Active
T47D [13]
  inhibition: Active
[14]
  fold change (FC): 0.08
[15]
  Activity: Non-Toxic
MCF7 [16]
  Activity: Active
[17]
  fold change (FC): 0.48
[18]
  fold change (FC): 0.38
MCF7 [19]
  inhibition: Active
MDA-MB-231 [20]
  inhibition: Active
MCF7 [21]
  inhibition: Active
[22]
  Activity: Non-Toxic

## H-YGRKKRRQRRRRNQKFKCGE-OH
MCF7 [1]
  Activity: Active
T47D [2]
  Activity: Active
T47D [3]
  inhibition: Active
MDA-MB-231 [4]
  Activity: Active
MDA-MB-231 [5]
  inhibition: Active
[6]
  fold change (FC): 0.71
[7]
  Activity: Non-Toxic
[8]
  fold change (FC): 0.68
MCF7 [9]
  inhibition: Active
MCF7 [10]
  inhibition: Active
Mus musculus
  Activity: inactive
[11]
  Activity: Non-Toxic
MCF7 [12]
  inhibition: Active
T47D [13]
  inhibition: Active
[14]
  fold change (FC): 0.28
[15]
  Activity: Non-Toxic
MCF7 [16]
  Activity: Active
[17]
  fold change (FC): 0.98
[18]
  fold change (FC): 1.04
MCF7 [19]
  inhibition: Active
MDA-MB-231 [20]
  inhibition: Active
MCF7 [21]
  inhibition: Active
[22]
  Activity: Non-Toxic

From ChEMBL document CHEMBL5543129, “Peptide Inhibitor Targeting the Extraterminal Domain in BRD4 Potently Suppresses Breast Cancer Both In Vitro and In Vivo” (J Med Chem, 2024)
